This note sets out measurements from ChEMBL document CHEMBL1127817, “Antitumor agents. 150. 2',3',4',5',5,6,7-substituted 2-phenyl-4-quinolones and related compounds: their synthesis, cytotoxicity, and inhibition of tubulin polymerization” (J Med Chem, 1994).

One test has as its system DMS-114. Briefly: In vitro inhibition of tumor cell growth of DMS114, a small-cell lung cancer cell line. The conditions noted are these: Homo sapiens.
The test system of a further test is HCT-116. Briefly: In vitro inhibition of tumor cell growth of HCT116, colon cancer cell line. The format is functional. The note with it: Homo sapiens.
A further test deals with NCI-H226. Kind of test: In vitro inhibition of tumor cell growth of NCI-H226, a non small-cell lung cancer cell line. The format is functional. The note with it: Homo sapiens.
The next test relates to OVCAR-3. Kind of test: In vitro inhibition of tumor cell growth of OVCAR-3, ovarian cancer cell line. The note with it: Homo sapiens. The format is functional.
Another test concerns SK-MEL-5. Kind of test: In vitro inhibition of tumor cell growth of SK-Mel-5, melanoma cell line. The format is functional. The note with it: Homo sapiens.
In test [1] the test system is SF-268. Briefly: In vitro inhibition of tumor cell growth of SF-268, CNS tumor cell line. The format is functional. The conditions noted are these: Homo sapiens.
The next test concerns the target Tubulin beta chain (Bos taurus, UniProt Q6B856). Briefly: Inhibition of tubulin polymerization. The format is functional.
The test system of a further test is SF-295. Kind of test: In vitro inhibition of tumor cell growth of SF-295, CNS tumor cell line. The format is functional. The conditions noted are these: Homo sapiens.
Another test concerns the target Tubulin (Bos taurus) (UniProt Q6B856+Q862L2+Q862F3). Briefly: Inhibition of colchicine binding to tubulin isolated from bovine brain tissue. More on the design: concentration or dose not given beside the values. The note with it: concentration not given here. The format is functional. Summed up: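 1.0 μM tubulin incubated with 5.0 μM [3H]colchicine and 5.0 μM test agent; bound colchicine measured by DEAE-cellulose filter technique.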

Another test deals with RXF 393. Kind of test: In vitro inhibition of tumor cell growth of RXF-393, renal cancer cell line. The format is functional. The note with it: Homo sapiens.
Test [2] concerns KM-20L2. Briefly: In vitro inhibition of tumor cell growth of KM20L2, colon cancer cell line. The format is functional. The note with it: Homo sapiens.
Test [3] has as its system SF-268. Briefly: In vitro inhibition of tumor cell growth ofSF-268, CNS tumor cell line. The format is functional. The note with it: Homo sapiens.
Test [4] relates to KM-20L2. Kind of test: Inhibition of in vitro tumor cell growth in KM20L2, colon cancer cell line. The format is functional. The note with it: Homo sapiens.

Molecules are shown by their SMILES.

Tubulin beta chain, sequence (Q6B856 whole entry): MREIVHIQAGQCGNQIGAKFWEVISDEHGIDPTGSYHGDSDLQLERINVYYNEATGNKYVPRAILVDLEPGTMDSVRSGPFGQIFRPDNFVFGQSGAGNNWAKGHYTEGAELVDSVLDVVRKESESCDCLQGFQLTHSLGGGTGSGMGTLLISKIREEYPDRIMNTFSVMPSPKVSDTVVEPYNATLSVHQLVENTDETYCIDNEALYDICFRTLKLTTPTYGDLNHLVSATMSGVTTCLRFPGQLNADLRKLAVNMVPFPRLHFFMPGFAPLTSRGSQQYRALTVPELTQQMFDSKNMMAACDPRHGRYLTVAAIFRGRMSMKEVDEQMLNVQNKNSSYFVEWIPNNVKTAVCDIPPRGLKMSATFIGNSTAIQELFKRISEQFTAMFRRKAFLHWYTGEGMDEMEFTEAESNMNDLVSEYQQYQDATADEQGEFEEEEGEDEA

In the case of `O=c1cc(-c2ccccc2F)[nH]c2cc3c(cc12)OCO3`, the GI50 in the test with DMS-114 is 513 nM; in the test with HCT-116, 60.3 nM; in the test with NCI-H226, 447 nM; with OVCAR-3, 81.3 nM; in the test with SK-MEL-5 it was 20.9 nM; with SF-268 [1] it was 2290 nM. In the test with SF-295, this compound gave a 50% growth inhibitory concentration (GI50) of 55 nM. In addition, the midpoint of inhibition against Tubulin beta chain, the IC50, lay at 850 nM. The compound further yielded an inhibition on Tubulin (Bos taurus) of 37%.

Consider `COc1ccc2nc(-c3cccc(N(C)C)c3)cc(O)c2c1`, for which the 50% growth inhibitory concentration (GI50) with RXF 393 is 120 nM; in the test with HCT-116, 195 nM; in the test with NCI-H226 it was 372 nM; in the test with OVCAR-3, 170 nM; in the test with SK-MEL-5 it was 195 nM; in the test on SF-268 [1] it was 603 nM. This compound showed a GI50 with SF-295 of 204 nM. Moreover, the half-maximal inhibitory concentration (IC50) on Tubulin beta chain worked out at 840 nM. Further, the inhibition at Tubulin (Bos taurus) worked out at 18%.

For `Cc1ccc(-c2cc(O)c3cc4c(cc3n2)OCO4)cc1`, the concentration for 50% growth inhibition (GI50) is 676 nM in the test on HCT-116; 1580 nM in the test with NCI-H226; 427 nM in the test on OVCAR-3; 1740 nM in the test on SK-MEL-5; 2190 nM in the test with SF-268 [1]; 1910 nM in the test on SF-295. The compound further gave a GI50 in the test on KM-20L2 [2] of 1410 nM. For the same compound, the inhibition at Tubulin (Bos taurus) was 12%.

Take `COc1ccccc1-c1cc(O)c2cc3c(cc2n1)OCO3`: the GI50 in the test on RXF 393 is 15100 nM; with DMS-114 it was 25100 nM; with HCT-116, 28200 nM; in the test on NCI-H226 it was 22900 nM; with OVCAR-3 it was 39800 nM; with SK-MEL-5, 89100 nM. For the same compound, the GI50 was 20900 nM in the test with SF-295, 64600 nM with SF-268 [3] and 18600 nM in the test with KM-20L2 [4]. This compound also came in with a half-maximal inhibitory concentration (IC50) against Tubulin beta chain of 14000 nM.

As to `COc1cccc(-c2cc(O)c3cc(OC)ccc3n2)c1`, the GI50 in the test with RXF 393 was 191 nM; with HCT-116 it was 155 nM; in the test with NCI-H226 it was 347 nM; with SK-MEL-5 it was 117 nM; with SF-268 [1], 229 nM; in the test on SF-295 it was 151 nM. For the same compound, at Tubulin beta chain, the concentration for half-maximal inhibition (IC50) amounted to 740 nM. Moreover, the inhibition at Tubulin (Bos taurus) was determined as 13%.

Take `COc1cccc(-c2cc(O)c3cc4c(cc3n2)OCO4)c1`: the GI50 was 45.7 nM in the test on RXF 393; 240 nM with DMS-114; 174 nM in the test on HCT-116; 200 nM with NCI-H226; 45.7 nM in the test on OVCAR-3; 37.1 nM with SK-MEL-5. The GI50 with SF-295 is 91.2 nM; in the test with SF-268 [3], 132 nM; with KM-20L2 [2] it was 182 nM. At Tubulin beta chain, this compound displayed a half-maximal inhibitory concentration (IC50) of 570 nM.

Consider `COc1cc(OC)cc(-c2cc(O)c3cc4c(cc3n2)OCO4)c1`, for which the GI50 in the test with RXF 393 is 219 nM; in the test on DMS-114 it was 302 nM; in the test with HCT-116 it was 316 nM; in the test with NCI-H226 it was 219 nM; in the test with OVCAR-3 it was 195 nM; with SK-MEL-5, 309 nM. For the same compound, the GI50 in the test on SF-268 [1] is 708 nM; with SF-295 it was 257 nM; with KM-20L2 [2], 708 nM. At Tubulin beta chain, this compound returned an IC50 of 620 nM. Moreover, on Tubulin (Bos taurus), the inhibition is 31%.
